# Measurements pooled from the literature.
# Protocols differ between the studies behind these lines.
# Target: Casein kinase I isoform gamma-1 (CSNK1G1, Homo sapiens, UniProt Q9HCP0)
SMILES,assay,conditions,quantity,value
CNC(=O)c1cc(Oc2ccc(NC(=O)Nc3ccc(Cl)c(C(F)(F)F)c3)cc2)ccn1,"enzyme activity, inhibitor",10 µM,inhibition,-13%
Cc1ccc(C(=O)Nc2ccc(CN3CCN(C)CC3)c(C(F)(F)F)c2)cc1C#Cc1cnc2cccnn12,"enzyme activity, inhibitor",23.5 nM,remaining activity,89%
Cc1nc(N2CC[C@@H](O)C2)ncc1-c1cc(C(F)(F)F)cc2[nH]ncc12,"cell-free assay, competition with immobilised ligand",1 µM,remaining binding,78%
CC(C)c1ccc(NC(=O)c2cccs2)c(-c2nc3ccccc3[nH]c2=O)c1,"enzyme activity, inhibitor",1 µM,activity vs control,102%
CS(=O)(=O)N1CCCC(NC(=O)[C@H](CCC2CCCCC2)NC(=O)c2ccc(CNc3ncnc4c3nnn4-c3ccccc3)cc2)C1 (some centres unmarked),"cell-free assay, competition with immobilised ligand",0.1 µM,remaining binding,100%
COc1cc2ncnc(Nc3ccc(Oc4ccccc4)cc3C)c2cc1OC,"enzyme activity, inhibitor",1 µM,inhibition,8%
Nc1ncnc2occ(-c3ccc(NC(=O)Nc4cc(C(F)(F)F)ccc4F)cc3)c12,"cell-free assay, inhibitor",20 µM,remaining signal,18%
Cc1ccc(NC(=O)c2ccc(C)c(C(F)(F)F)c2)cc1C#Cc1nn(C2CCC(O)CC2)c2ncnc(N)c12 (centres unmarked),cell-free assay,10 µM,remaining signal,83%
CCCS(=O)(=O)Nc1ccc(F)c(C(=O)c2c[nH]c3ncc(-c4ccc(Cl)cc4)cc23)c1F,"enzyme activity, inhibitor",1 µM,inhibition,< 10%
C[C@@H]1CCN(C(=O)CC#N)C[C@@H]1N(C)c1ncnc2[nH]ccc12,"cell-free assay, inhibitor",0.5 µM,remaining signal,101%
CNC(=O)c1ccc(Nc2ncc(C(F)(F)F)c(NCc3nccnc3N(C)S(C)(=O)=O)n2)cc1,"cell-free assay, competition with immobilised ligand",0.1 µM,remaining binding,82%
Cc1cnc(NC2CCOCC2)nc1-n1cnc(C(=O)NC(CN)c2cc(F)cc(Cl)c2)c1 (centres unmarked),"enzyme activity, inhibitor, radiometric",1 µM,remaining activity,66%
Cc1ccc(Nc2nccc(N(C)c3ccc4c(C)n(C)nc4c3)n2)cc1S(N)(=O)=O,"enzyme activity, inhibitor",0.3 µM,inhibition,-27%
COc1cc2c(Nc3ccc(Br)cc3F)ncnc2cc1OCC1CCN(C)CC1,cell-free assay,0.5 µM,remaining signal,100%
CCC(=O)N[C@@H]1CC[C@H](C(=O)N(C)c2ccc(-c3nc4ccccc4o3)cc2)C1,"cell-free assay, competition with immobilised ligand",1 µM,remaining binding,100%
O=C1NC(=O)c2cc(Nc3ccc(F)cc3)c(Nc3ccc(F)cc3)cc21,cell-free assay,0.5 µM,remaining signal,96.3%
CCS(=O)(=O)c1cc2cc(C[C@@](O)(CC(C)(C)c3ccc(F)cc3C(N)=O)C(F)(F)F)[nH]c2cn1,"cell-free assay, competition with immobilised ligand",1 µM,remaining binding,100%
Cc1sc(C(=O)NC2COC2)cc1-n1cc(NC(=O)Nc2c(F)cccc2Cl)cn1,"enzyme activity, inhibitor",10 µM,remaining activity,101%
O=C(O)[C@H]1[C@H](Cn2nnc3ccccc3c2=O)CC[C@@H]1C(=O)c1ccc(OCCC2CCOCC2)cc1,"cell-free assay, competition with immobilised ligand",1 µM,remaining binding,94%
CC(C)(C)c1nc(-c2cccc(NS(=O)(=O)c3c(F)cccc3F)c2F)c(-c2ccnc(N)n2)s1,"enzyme activity, inhibitor, radiometric",1 µM,remaining activity,96%
